From ChEMBL document CHEMBL1123146, “Design, synthesis, and evaluation of omega-iodovinyl- and omega-iodoalkyl-substituted methyl-branched long-chain fatty acids” (J Med Chem, 1985)

What was measured:
Rattus norvegicus [1] = test: Distribution of radioactivity was measured in blood tissue of unfasted Fischer 344 rats administered intravenously after 5 minutes (radiolabeled with [125I]-; format: ADME, organism-based; conditions: in vivo, iv
Summary of the method: (§1)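 Female Fischer 344 rats, 10–12 weeks old (170–200 g), with food and water ad libitum, five per time point. The radioiodinated fatty acid was dissolved in ethanol, added to 6% BSA at ~40 °C (final 10% ethanol), filtered, and injected into a lateral tail vein (0.5 mL) under ether anesthesia. Blood was taken by cardiac puncture; organs were rinsed, blotted, weighed and gamma-counted against injectate standards. Output is % injected dose/g.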

Rattus norvegicus [2] = test: Distribution of radioactivity was measured in lung tissue of unfasted Fischer 344 rats administered intravenously after 30 minutes (radiolabeled with [125I]-; format: ADME, organism-based; conditions: in vivo, iv, 0.5 h; summary of the method: as §1
Rattus norvegicus [3] = test: Distribution of radioactivity was measured in heart tissue of unfasted Fischer 344 rats administered intravenously after 60 minutes (radiolabeled with [125I]-; format: ADME, organism-based; conditions: in vivo, iv, 1 h; summary of the method: as §1
Rattus norvegicus [4] = test: Distribution of radioactivity was measured in liver tissue of unfasted Fischer 344 rats administered intravenously after 30 minutes (radiolabeled with [125I]-; format: ADME, organism-based; conditions: in vivo, iv, 0.5 h; summary of the method: as §1
Rattus norvegicus [5] = test: Distribution of radioactivity was measured in blood tissue of unfasted Fischer 344 rats administered intravenously after 60 minutes (radiolabeled with [125I]-; format: ADME, organism-based; conditions: in vivo, iv, 1 h; summary of the method: as §1
Rattus norvegicus [6] = test: Distribution of radioactivity was measured in heart tissue of unfasted Fischer 344 rats administered intravenously after 30 minutes (radiolabeled with [125I]-; format: ADME, organism-based; conditions: in vivo, iv, 0.5 h; summary of the method: as §1
Rattus norvegicus [7] = test: Distribution of radioactivity was measured in kidney tissue of unfasted Fischer 344 rats administered intravenously after 5 minutes (radiolabeled with [125I]-; format: ADME, organism-based; conditions: in vivo, iv; summary of the method: as §1
Rattus norvegicus [8] = test: Mean heart/blood tissue of unfasted Fischer 344 rats administered intravenous after 5 minutes (radiolabeled with [125I]-; format: ADME, organism-based; conditions: in vivo
Summary of the method: (§2)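 Female Fischer 344 rats (10-12 weeks, 170-200 g), fed ad libitum before and during the experiment, five per time point. The radioiodinated fatty acid was dissolved in 0.5 mL absolute ethanol, added dropwise to stirred 6% BSA at ~40 °C (final ethanol 10%), filtered at 0.22 µm, and injected in 0.5 mL into a lateral tail vein under ether anesthesia.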

Rattus norvegicus [9] = test: Distribution of radioactivity was measured in thyroid tissue of unfasted Fischer 344 rats administered intravenously after 2 minutes (radiolabeled with [125I]-; format: ADME, organism-based, Thyroid gland; conditions: in vivo, iv; summary of the method: as §1
Rattus norvegicus [10] = test: Distribution of radioactivity was measured in liver tissue of unfasted Fischer 344 rats administered intravenously after 2 minutes (radiolabeled with [125I]-; format: ADME, organism-based; conditions: in vivo, iv; summary of the method: as §1
Rattus norvegicus [11] = test: Distribution of radioactivity was measured in blood tissue of unfasted Fischer 344 rats administered intravenously after 2 minutes (radiolabeled with [125I]-; format: ADME, organism-based; conditions: in vivo, iv; summary of the method: as §1
Rattus norvegicus [12] = test: Distribution of radioactivity was measured in lung tissue of unfasted Fischer 344 rats administered intravenously after 2 minutes (radiolabeled with [125I]-; format: ADME, organism-based; conditions: in vivo, iv; summary of the method: as §1
Rattus norvegicus [13] = test: Distribution of radioactivity was measured in liver tissue of unfasted Fischer 344 rats administered intravenously after 5 minutes (radiolabeled with [125I]-; format: ADME, organism-based; conditions: in vivo, iv; summary of the method: as §1
Rattus norvegicus [14] = test: Distribution of radioactivity was measured in liver tissue of unfasted Fischer 344 rats administered intravenously after 60 minutes (radiolabeled with [125I]-; format: ADME, organism-based; conditions: in vivo, iv, 1 h; summary of the method: as §1
Rattus norvegicus [15] = test: Distribution of radioactivity was measured in thyroid tissue of unfasted Fischer 344 rats administered intravenously after 5 minutes (radiolabeled with [125I]-; format: ADME, organism-based, Thyroid gland; conditions: in vivo, iv; summary of the method: as §1
Rattus norvegicus [16] = test: Distribution of radioactivity was measured in kidney tissue of unfasted Fischer 344 rats administered intravenously after 30 minutes (radiolabeled with [125I]-; format: ADME, organism-based; conditions: in vivo, iv, 0.5 h; summary of the method: as §1
Rattus norvegicus [17] = test: Distribution of radioactivity was measured in blood tissue of unfasted Fischer 344 rats administered intravenously after 15 minutes (radiolabeled with [125I]-; format: ADME, organism-based; conditions: in vivo, iv, 0.25 h; summary of the method: as §1
Rattus norvegicus [18] = test: Distribution of radioactivity was measured in heart tissue of unfasted Fischer 344 rats administered intravenously after 5 minutes (radiolabeled with [125I]-; format: ADME, organism-based; conditions: in vivo, iv; summary of the method: as §1
Rattus norvegicus [19] = test: Distribution of radioactivity was measured in heart tissue of unfasted Fischer 344 rats administered intravenously after 2 minutes (radiolabeled with [125I]-; format: ADME, organism-based; conditions: in vivo, iv; summary of the method: as §1
Rattus norvegicus [20] = test: Distribution of radioactivity was measured in lung tissue of unfasted Fischer 344 rats administered intravenously after 60 minutes (radiolabeled with [125I]-; format: ADME, organism-based; conditions: in vivo, iv, 1 h; summary of the method: as §1
Rattus norvegicus [21] = test: Distribution of radioactivity was measured in thyroid tissue of unfasted Fischer 344 rats administered intravenously after 15 minutes (radiolabeled with [125I]-; format: ADME, organism-based, Thyroid gland; conditions: in vivo, iv, 0.25 h; summary of the method: as §1
Rattus norvegicus [22] = test: Mean heart/blood tissue of unfasted Fischer 344 rats administered intravenous after 30 minutes (radiolabeled with [125I]-; format: ADME, organism-based; conditions: in vivo, 0.5 h; summary of the method: as §2
Rattus norvegicus [23] = test: Distribution of radioactivity was measured in heart tissue of unfasted Fischer 344 rats administered intravenously after 15 minutes (radiolabeled with [125I]-; format: ADME, organism-based; conditions: in vivo, iv, 0.25 h; summary of the method: as §1
Rattus norvegicus [24] = test: Distribution of radioactivity was measured in kidney tissue of unfasted Fischer 344 rats administered intravenously after 2 minutes (radiolabeled with [125I]-; format: ADME, organism-based; conditions: in vivo, iv; summary of the method: as §1
Rattus norvegicus [25] = test: Distribution of radioactivity was measured in liver tissue of unfasted Fischer 344 rats administered intravenously after 15 minutes (radiolabeled with [125I]-; format: ADME, organism-based; conditions: in vivo, iv, 0.25 h; summary of the method: as §1
Rattus norvegicus [26] = test: Distribution of radioactivity was measured in kidney tissue of unfasted Fischer 344 rats administered intravenously after 15 minutes (radiolabeled with [125I]-; format: ADME, organism-based; conditions: in vivo, iv, 0.25 h; summary of the method: as §1
Rattus norvegicus [27] = test: Distribution of radioactivity was measured in thyroid tissue of unfasted Fischer 344 rats administered intravenously after 30 minutes (radiolabeled with [125I]-; format: ADME, organism-based, Thyroid gland; conditions: in vivo, iv, 0.5 h; summary of the method: as §1
Rattus norvegicus [28] = test: Distribution of radioactivity was measured in kidney tissue of unfasted Fischer 344 rats administered intravenously after 60 minutes (radiolabeled with [125I]-; format: ADME, organism-based; conditions: in vivo, iv, 1 h; summary of the method: as §1
Rattus norvegicus [29] = test: Mean heart/blood tissue of unfasted Fischer 344 rats administered intravenous after 15 minutes (radiolabeled with [125I]-; format: ADME, organism-based; conditions: in vivo, 0.25 h; summary of the method: as §2
Rattus norvegicus [30] = test: Distribution of radioactivity was measured in lung tissue of unfasted Fischer 344 rats administered intravenously after 15 minutes (radiolabeled with [125I]-; format: ADME, organism-based; conditions: in vivo, iv, 0.25 h; summary of the method: as §1
Rattus norvegicus [31] = test: Distribution of radioactivity was measured in blood tissue of unfasted Fischer 344 rats administered intravenously after 30 minutes (radiolabeled with [125I]-; format: ADME, organism-based; conditions: in vivo, iv, 0.5 h; summary of the method: as §1
Rattus norvegicus [32] = test: Mean heart/blood tissue of unfasted Fischer 344 rats administered intravenous after 60 minutes (radiolabeled with [125I]-; format: ADME, organism-based; conditions: other tissue, 1 h; summary of the method: as §2
Rattus norvegicus [33] = test: Distribution of radioactivity was measured in lung tissue of unfasted Fischer 344 rats administered intravenously after 5 minutes (radiolabeled with [125I]-; format: ADME, organism-based; conditions: in vivo, iv; summary of the method: as §1
Rattus norvegicus [34] = test: Mean heart/blood tissue of unfasted Fischer 344 rats administered intravenous after 2 minutes (radiolabeled with [125I]-; format: ADME, organism-based; conditions: in vivo; summary of the method: as §2
Rattus norvegicus [35] = test: Distribution of radioactivity was measured in thyroid tissue of unfasted Fischer 344 rats administered intravenously after 60 minutes (radiolabeled with [125I]-; format: ADME, organism-based, Thyroid gland; conditions: in vivo, iv, 1 h; summary of the method: as §2
Rattus norvegicus [36] = organism: Rattus norvegicus; test: Specific activity was determined with radioiodinated iodine-125; format: functional
Rattus norvegicus [37] = organism: Rattus norvegicus; test: Specific activity was determined with radioiodinated iodine-123; format: functional

Structure (SMILES) | Distribution (Rattus norvegicus [1]) | Distribution (Rattus norvegicus [2]) | Distribution (Rattus norvegicus [3]) | Distribution (Rattus norvegicus [4]) | Distribution (Rattus norvegicus [5]) | Distribution (Rattus norvegicus [6]) | Distribution (Rattus norvegicus [7]) | Distribution (Rattus norvegicus [8]) | Distribution (Rattus norvegicus [9]) | Distribution (Rattus norvegicus [10]) | Distribution (Rattus norvegicus [11]) | Distribution (Rattus norvegicus [12]) | Distribution (Rattus norvegicus [13]) | Distribution (Rattus norvegicus [14]) | Distribution (Rattus norvegicus [15]) | Distribution (Rattus norvegicus [16]) | Distribution (Rattus norvegicus [17]) | Distribution (Rattus norvegicus [18]) | Distribution (Rattus norvegicus [19]) | Distribution (Rattus norvegicus [20]) | further results
CC(CCCCCCCCCCCCCC/C=C/I)CC(=O)O (centres undefined) | 0.67% | 0.89% | 3.08% | 5.97% | 0.37% | 4.12% | 0.92% | 5.6% | 7.21% | 8.32% | 1.05% | 1.42% | 7.81% | 4.73% | 9.49% | 0.71% | 0.41% | 3.74% | 3.93% | 0.73% | Distribution (Rattus norvegicus [21]): 16.9%; Distribution (Rattus norvegicus [22]): 6.9%; Distribution (Rattus norvegicus [23]): 3.47%; Distribution (Rattus norvegicus [24]): 0.95%; Distribution (Rattus norvegicus [25]): 8.44%; Distribution (Rattus norvegicus [26]): 0.66%; Distribution (Rattus norvegicus [27]): 29.4%; Distribution (Rattus norvegicus [28]): 0.67%; Distribution (Rattus norvegicus [29]): 7.4%; Distribution (Rattus norvegicus [30]): 0.83%; Distribution (Rattus norvegicus [31]): 0.59%; Distribution (Rattus norvegicus [32]): 8.3%; Distribution (Rattus norvegicus [33]): 1.18%; Distribution (Rattus norvegicus [34]): 3.7%; Distribution (Rattus norvegicus [35]): 65.4%; Specific activity (Rattus norvegicus [36]): 7.08 Ci mM-1; Specific activity (Rattus norvegicus [37]): 4.98 Ci mM-1
O=C(O)CCCCCCCCCCCCCCCC/C=C/I | 0.3% | 1% | 3.4% | 5.72% | 0.31% | 3.79% | 0.82% | 12.4% | 7.91% | 6.91% | 0.45% | 1.16% | 6.45% | 3.79% | 8.73% | 0.76% | 0.35% | 3.72% | 4.44% | 0.86% | Distribution (Rattus norvegicus [21]): 15.7%; Distribution (Rattus norvegicus [22]): 7.4%; Distribution (Rattus norvegicus [23]): 3%; Distribution (Rattus norvegicus [24]): 0.85%; Distribution (Rattus norvegicus [25]): 5.88%; Distribution (Rattus norvegicus [26]): 0.73%; Distribution (Rattus norvegicus [27]): 21.9%; Distribution (Rattus norvegicus [28]): 0.67%; Distribution (Rattus norvegicus [29]): 8.6%; Distribution (Rattus norvegicus [30]): 0.92%; Distribution (Rattus norvegicus [31]): 0.51%; Distribution (Rattus norvegicus [32]): 10.9%; Distribution (Rattus norvegicus [33]): 0.97%; Distribution (Rattus norvegicus [34]): 9.9%; Distribution (Rattus norvegicus [35]): 43.5%; Specific activity (Rattus norvegicus [36]): 1.77 Ci mM-1; Specific activity (Rattus norvegicus [37]): 2.21 Ci mM-1
